Activity calls are given as the source filed them.
Columns and labels:
[1] = system: Cellular tumor antigen p53 (Homo sapiens), P04637 [R280K]; assay: Induction of p53 R280K mutant depletion in human MDA-MB-231 cells at 10 uM by immunoblot analysis; format: cell-based
Method in brief: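 MDA-MB-231 cells treated with 10 µM for 24 h; whole-cell lysates immunoblotted for p53 (DO-1) with β-actin loading control, ECL.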

[2] = system: Cellular tumor antigen p53 (Homo sapiens), P04637 [G245C]; assay: Induction of p53 G245C mutant depletion in human NCI-H596 cells at 20 uM by immunoblot analysis; format: cell-based
[3] = system: Cellular tumor antigen p53 (Homo sapiens), P04637 [G245C]; assay: Induction of conformational changes in p53 G245C mutant in human NCI-H596 cells at 60 uM incubated for 1 hr at 32 degC by tryptophan fluorescence emission spectroscopy; format: cell-based
Method in brief: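 6 µM purified G245C p53 DNA-binding domain incubated 1 h at 32 °C alone, with DMSO or 60 µM agent; intrinsic fluorescence emission 285–400 nm, excitation 280 nm, slit 5 nm, 3 scans averaged.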

MDA-MB-231 [4] = assay: Induction of apoptosis in human MDA-MB-231 cells expressing p53 R280K mutant at 10 uM incubated for 24 hrs by FITC/Annexin-V staining method; format: functional, cell-based
Method in brief: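 MDA-MB-231 cells at 40–50% confluency treated with DMSO or 10 µM in DMSO for 24 h; washed in cold PBS, stained with FITC-Annexin V and propidium iodide, analysed by flow cytometry; early apoptotic (Annexin V+/PI−) fraction; mean ± SD of three experiments, unequal-variance two-sample t-test.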

[5] = system: Cellular tumor antigen p53 (Homo sapiens), P04637 [G245C]; assay: Induction of covalent cysteine modification at p53 G245C mutant in human NCI-H596 cells at 100 uM incubated for 1 hr by monochlorobimane fluorometric assay; format: cell-based
[6] = system: Cellular tumor antigen p53 (Homo sapiens), P04637 [G245C]; assay: Induction of p53 G245C mutant depletion in human NCI-H596 cells at 40 uM incubated for 2 hrs by immunoblot analysis; format: cell-based
Method in brief: (§1)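 H596 cells (G245C p53), maintained in DMEM or RPMI-1640 with 10% FBS, treated either at 15 µM for varying times up to 24 h or at varying concentrations (10–60 µM) for 2 h; whole-cell lysates, equal protein on SDS gels, PVDF, blotted with p53 DO-1 and β-actin antibodies, ECL.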

[7] = system: Cellular tumor antigen p53 (Homo sapiens), P04637 [G245C]; assay: Induction of p53 G245C mutant depletion in human NCI-H596 cells at 10 uM incubated for 2 hrs by immunoblot analysis; format: cell-based; method in brief: as §1
[8] = system: Cellular tumor antigen p53 (Homo sapiens), P04637 [G245C]; assay: Induction of p53 G245C mutant depletion in human NCI-H596 cells at 20 uM incubated for 2 hrs by immunoblot analysis; format: cell-based; method in brief: as §1
[9] = system: Cellular tumor antigen p53 (Homo sapiens), P04637 [G245C]; assay: Induction of p53 G245C mutant depletion in human NCI-H596 cells at 15 uM up to 24 hrs by immunoblot analysis; format: cell-based; method in brief: as §1
[10] = system: Cellular tumor antigen p53 (Homo sapiens), P04637 [G245C]; assay: Induction of p53 G245C mutant depletion in human NCI-H596 cells at 60 uM after 2 hrs by immunoblot analysis; format: cell-based; method in brief: as §1
NCI-H596 [11] = assay: Effect on p53 mRNA expression in human NCI-H596 cells at 15 uM incubated for 2 to 6 hrs by RT-PCR; format: functional, cell-based
Method in brief: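 H596 cells exposed to 15 µM for 2, 4 and 6 h, vehicle DMSO; total RNA extracted, one-step RT-PCR for p53 and β-actin mRNA.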

NCI-H596 [12] = assay: Effect on JNK protein expression in human NCI-H596 cells by immunoblot analysis; format: functional, cell-based
Method in brief: (§2)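 H596 lung cancer cells treated with 15 µM; whole-cell lysates in HEPES pH 7.4/Triton X-100 lysis buffer with protease and phosphatase inhibitors; equal protein resolved on 4–12% Bis-Tris gels, transferred to PVDF, immunoblotted; ECL detection.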

[13] = system: Cellular tumor antigen p53 (Homo sapiens), P04637 [G245C]; assay: Induction of p53 G245C mutant depletion in human NCI-H596 cells incubated for 2 to 6 hrs by immunoblot analysis; format: cell-based; method in brief: as §1
MDA-MB-468 = assay: Induction of apoptosis in human MDA-MB-468 cells expressing p53 R273H mutant assessed as caspase-3 activation incubated for 24 hrs; format: functional, cell-based
Method in brief: (§3)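 Cells treated with DMSO or drug for 24 h, lysed in ice-cold kit buffer; 100–200 µg protein incubated with Ac-DEVD-p-nitroaniline at 37 °C for 2–4 h; p-nitroanilide read at 405 nm; mean ± SD of three independent experiments.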

NCI-H596 [14] = assay: Effect on HSP90 protein expression in human NCI-H596 cells by immunoblot analysis; format: functional, cell-based; method in brief: as §2
MDA-MB-231 [15] = assay: Induction of apoptosis in human MDA-MB-231 cells expressing p53 R280K mutant assessed as caspase-3 activation incubated for 24 hrs; format: functional, cell-based; method in brief: as §3
[16] = biological target: Cellular tumor antigen p53 (Homo sapiens) (UniProt P04637); assay: Induction of p53 activation in human MCF7 cells at 20 uM incubated for 24 hrs by immunoblot analysis; format: cell-based
Method in brief: (§4)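 Wild-type p53 lines HCT116, A549 and MCF-7 treated with 20 µM for 2, 4, 8 and 24 h; lysates immunoblotted for p53 (DO-1) and β-actin, ECL.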

H1299 [17] = assay: Induction of temperature sensitive p53 143A mutant depletion in human H1299 cells at 15 uM incubated for 24 hrs at 32.5 degC by immunoblot analysis; format: cell-based
[18] = system: Cellular tumor antigen p53 (Homo sapiens), P04637 [R280K]; assay: Induction of p53 R280K mutant depletion in human MDA-MB-231 cells at 15 uM by immunoblot analysis; format: cell-based; details: TDE = time-dependent effect
Method in brief: (§5)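 Mutant-p53 lines SCC-4, MDA-MB-468 and MDA-MB-231 exposed to 15 µM for a time course; lysates immunoblotted with p53 DO-1 and β-actin antibodies, ECL detection.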

NCI-H596 [19] = assay: Effect on Bax protein expression in human NCI-H596 cells by immunoblot analysis; format: functional, cell-based; method in brief: as §2
[20] = system: Cellular tumor antigen p53 (Homo sapiens), P04637 [R273H]; assay: Induction of p53 R273H mutant depletion in human SW480 cells at 10 uM by immunoblot analysis; format: cell-based; details: TDE = time-dependent effect
Method in brief: (§6)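 DU145 and SW480 cells exposed to 10 µM for a time course; lysates immunoblotted with p53 DO-1 and β-actin antibodies, ECL detection.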

[21] = system: Cellular tumor antigen p53 (Homo sapiens), P04637 [P151S]; assay: Induction of p53 P151S mutant depletion in human SCC4 cells at 15 uM by immunoblot analysis; format: cell-based; details: SCC-4, TDE = time-dependent effect; method in brief: as §5
H1299 [22] = assay: Induction of temperature sensitive p53 143A mutant depletion in human H1299 cells at 15 uM incubated for 24 hrs at 37 degC by immunoblot analysis; format: cell-based
SW480 = assay: Induction of apoptosis in human SW480 cells expressing p53 R273H mutant assessed as caspase-3 activation incubated for 24 hrs; format: functional, cell-based; method in brief: as §3
MCF7 = assay: Induction of apoptosis in human MCF7 cells expressing wild type p53 assessed as caspase-3 activation incubated for 24 hrs; format: functional, cell-based; method in brief: as §3
H1299 [23] = assay: Induction of non-temperature sensitive p53 175H mutant depletion in human H1299 cells at 15 uM incubated for 24 hrs at 32.5 degC by immunoblot analysis; format: cell-based
H1299 [24] = assay: Induction of non-temperature sensitive p53 175H mutant depletion in human H1299 cells at 15 uM incubated for 24 hrs at 37 degC by immunoblot analysis; format: cell-based
[25] = biological target: Cellular tumor antigen p53 (Homo sapiens) (UniProt P04637); assay: Induction of p53 depletion in human A549 cells at 20 uM incubated for 2 to 24 hrs by immunoblot analysis; format: cell-based; method in brief: as §4
[26] = biological target: Cellular tumor antigen p53 (Homo sapiens) (UniProt P04637); assay: Induction of p53 depletion in human HCT116 cells at 20 uM incubated for 2 to 24 hrs by immunoblot analysis; format: cell-based; details: HCT-116; method in brief: as §4
HCT-116 = assay: Induction of apoptosis in human HCT116 cells expressing wild type p53 assessed as caspase-3 activation incubated for 24 hrs; format: functional, cell-based; method in brief: as §3
[27] = system: Cellular tumor antigen p53 (Homo sapiens), P04637 [G245C]; assay: Induction of p53 G245C mutant depletion in human NCI-H596 cells at 15 uM by immunoblot analysis; format: cell-based; details: TDE = time-dependent effect; method in brief: as §1
[28] = biological target: Cellular tumor antigen p53 (Homo sapiens) (UniProt P04637); assay: Induction of p53 depletion in human MCF10A cells at 15 uM incubated for 2 to 24 hrs by immunoblot analysis; format: cell-based; details: MCF-10A
Method in brief: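 MCF-10A normal mammary epithelial cells treated with 15 µM for 2, 4, 8 and 24 h; lysates immunoblotted for p53 (DO-1) and β-actin, ECL.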

[29] = system: Cellular tumor antigen p53 (Homo sapiens), P04637 [R273H]; assay: Induction of p53 R273H mutant depletion in human MDA-MB-468 cells at 15 uM by immunoblot analysis; format: cell-based; details: TDE = time-dependent effect; method in brief: as §5
DU-145 = assay: Induction of p53 […] mutant depletion in human DU145 cells at 10 uM by immunoblot analysis; format: cell-based; details: TDE = time-dependent effect; method in brief: as §6
[30] = biological target: Cellular tumor antigen p53 (Homo sapiens) (UniProt P04637); assay: Induction of p53 depletion in human MCF7 cells at 20 uM incubated for 2 to 24 hrs by immunoblot analysis; format: cell-based; method in brief: as §4
A549 = assay: Induction of apoptosis in human A549 cells expressing wild type p53 assessed as caspase-3 activation incubated for 24 hrs; format: functional, cell-based; method in brief: as §3
NCI-H596 [31] = assay: Effect on DR5 protein expression in human NCI-H596 cells by immunoblot analysis; format: functional, cell-based; method in brief: as §2
NCI-H596 [32] = assay: Induction of apoptosis in human NCI-H596 cells expressing p53 G245C mutant assessed as caspase-3 activation incubated for 24 hrs; format: functional, cell-based; method in brief: as §3

Measured: Activity

S=C=NCCCCCc1ccccc1
active: [1] | [2]

C[C@@H](N=C=S)c1ccccc1
inactive: [1] | [2]
active: [3]

S=C=NCCCCc1ccccc1
active: [1] | MDA-MB-231 [4] | [2]

S=C=NCc1ccc(Cl)cc1
active: [5] | [1] | [2]

C=CCN=C=S
inactive: [5] | [1] | [2] | [6]

S=C=NCCCCCCc1ccccc1
active: [1] | [2]

S=C=NC(c1ccccc1)(c1ccccc1)c1ccccc1
inactive: [5] | [1] | MDA-MB-231 [4] | [2]

S=C=NCc1ccccc1
active: [3] | [7] | [5] | [1] | [8] | MDA-MB-231 [4] | [2]

COc1ccc(CN=C=S)cc1
active: [5] | [1] | [2]

S=C=NCC1CCCCC1
inactive: [5] | [1] | MDA-MB-231 [4] | [2]

S=C=NCc1ccc(Oc2ccccc2)cc1
active: [3] | [1] | [2]

CNCCc1ccccc1
inactive: [9] | [2] | [10]

S=C=NCC(c1ccccc1)c1ccccc1
active: [5] | [1] | MDA-MB-231 [4] | [2]

S=C=Nc1ccccc1
inactive: [5] | [1] | [2]

C[S+]([O-])CCCCN=C=S (centres undefined)
inactive: [3] | [5] | [1] | MDA-MB-231 [4] | [2] | [6]

S=C=NCCCc1ccccc1
active: [5] | [1] | MDA-MB-231 [4] | [2]

S=C=NCCc1ccccc1
active: [13] Dose-dependent effect | MDA-MB-468 | MDA-MB-231 [15] | [16] | [18] tde | [20] tde | [21] tde | [5] | H1299 [22] | [1] | SW480 | H1299 [23] | H1299 [24] | [27] tde | [2] | [29] tde | DU-145 tde | NCI-H596 [32]
inactive: NCI-H596 [11] | NCI-H596 [12] | NCI-H596 [14] | H1299 [17] | NCI-H596 [19] | MCF7 | [25] | [26] | HCT-116 | [28] | [30] | A549 | NCI-H596 [31]

— ChEMBL document CHEMBL2150971, “Selective depletion of mutant p53 by cancer chemopreventive isothiocyanates and their structure-activity relationships” (J Med Chem, 2011)
